Test results taken from ChEMBL document CHEMBL1759857, “Synthesis and evaluation of isatin analogs as caspase-3 inhibitors: introduction of a hydrophilic group increases potency in a whole cell assay” (Bioorg Med Chem Lett, 2011).

Key:
Caspase-3 [1] = target: T1, Caspase-3 (Homo sapiens, UniProt P42574); assay: Inhibition of staurosporine induced activation of caspase 3 activation in human Hela cells assessed as hydrolysis of Z-DEVD-R110 substrate by microplate fluorescence assay; type: cell-based
T1 sequence (P42574 whole entry): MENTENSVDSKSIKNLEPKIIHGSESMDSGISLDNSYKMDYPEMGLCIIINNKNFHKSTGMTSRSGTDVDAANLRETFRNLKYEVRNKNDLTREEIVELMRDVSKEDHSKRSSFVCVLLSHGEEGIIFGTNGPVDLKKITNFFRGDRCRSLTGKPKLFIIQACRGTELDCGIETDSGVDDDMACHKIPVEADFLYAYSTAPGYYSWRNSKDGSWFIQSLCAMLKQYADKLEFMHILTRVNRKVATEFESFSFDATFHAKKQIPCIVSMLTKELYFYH
Outline: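 HeLa cells were seeded at 1-2×10^4 per well and left to adhere overnight at 37°C in 5% CO2. […] A homogeneous caspase-3/7 kit with cell-permeable Z-DEVD-R110 was then used, reading fluorescence at ex 485/em 535 nm. EC50 was taken from dose-response curves, as mean ± SD of ≥3 independent experiments.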

Caspase-3 [2] = target: T1, Caspase-3; assay: Inhibition of human caspase 3 by fluorometric assay
Outline: (§1)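 Recombinant caspases were tested in a standard fluorometric enzyme assay. IC50 is reported as mean ± SD of at least three independent assays.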

Caspase-8 = Caspase-8 (Homo sapiens, UniProt Q14790); assay: Inhibition of caspase 8 by fluorometric assay; outline: as §1
Caspase-7 = target: T2, Caspase-7 (Homo sapiens, UniProt P55210); assay: Inhibition of caspase 7 by fluorometric assay
T2 sequence (P55210 whole entry): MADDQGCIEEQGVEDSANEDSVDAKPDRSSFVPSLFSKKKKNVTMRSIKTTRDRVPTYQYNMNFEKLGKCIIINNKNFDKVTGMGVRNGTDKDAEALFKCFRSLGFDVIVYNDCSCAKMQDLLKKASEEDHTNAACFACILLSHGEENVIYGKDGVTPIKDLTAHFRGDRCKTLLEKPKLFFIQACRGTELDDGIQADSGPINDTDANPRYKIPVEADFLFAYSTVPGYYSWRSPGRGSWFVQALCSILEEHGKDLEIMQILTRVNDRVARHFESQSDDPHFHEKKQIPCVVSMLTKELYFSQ

Caspase-6 = target: T3, Caspase-6 (Homo sapiens, UniProt P55212); assay: Inhibition of caspase 6 by fluorometric assay; outline: as §1
T3 sequence (P55212 whole entry): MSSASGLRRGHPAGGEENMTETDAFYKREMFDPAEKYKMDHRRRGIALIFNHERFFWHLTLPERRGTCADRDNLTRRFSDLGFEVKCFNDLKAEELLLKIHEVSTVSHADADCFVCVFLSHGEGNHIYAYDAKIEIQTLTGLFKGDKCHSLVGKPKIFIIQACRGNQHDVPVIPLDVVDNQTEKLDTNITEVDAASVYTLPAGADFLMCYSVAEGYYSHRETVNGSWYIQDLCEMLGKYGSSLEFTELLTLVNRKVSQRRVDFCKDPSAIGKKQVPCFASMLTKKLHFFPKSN

Caspase-1 = target: T4, Caspase-1 (Homo sapiens, UniProt P29466); assay: Inhibition of caspase 1 by fluorometric assay; outline: as §1
T4 sequence (P29466 whole entry): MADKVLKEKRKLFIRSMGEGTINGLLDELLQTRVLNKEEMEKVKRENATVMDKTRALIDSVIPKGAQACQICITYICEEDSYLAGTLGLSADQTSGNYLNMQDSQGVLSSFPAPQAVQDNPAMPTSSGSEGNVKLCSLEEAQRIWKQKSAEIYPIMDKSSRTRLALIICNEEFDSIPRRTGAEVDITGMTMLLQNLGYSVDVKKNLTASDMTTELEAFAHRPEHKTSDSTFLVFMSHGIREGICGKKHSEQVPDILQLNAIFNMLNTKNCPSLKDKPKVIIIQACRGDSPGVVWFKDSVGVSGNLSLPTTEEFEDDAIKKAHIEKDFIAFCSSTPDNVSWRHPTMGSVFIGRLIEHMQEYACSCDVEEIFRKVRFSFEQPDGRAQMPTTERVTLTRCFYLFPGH

Caspase-8, sequence (Q14790 217-374 limits assumed): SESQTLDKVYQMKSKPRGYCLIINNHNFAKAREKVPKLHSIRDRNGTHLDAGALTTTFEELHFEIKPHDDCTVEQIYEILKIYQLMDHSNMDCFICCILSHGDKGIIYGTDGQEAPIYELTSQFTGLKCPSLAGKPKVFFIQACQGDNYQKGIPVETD
Caspase-8, sequence (Q14790 385-479 limits assumed): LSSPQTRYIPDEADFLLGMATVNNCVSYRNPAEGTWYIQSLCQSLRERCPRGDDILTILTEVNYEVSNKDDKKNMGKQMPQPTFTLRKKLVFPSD

SMILES | EC50 (Caspase-3 [1]) [µM] | IC50 (Caspase-3 [2]) [µM] | IC50 (Caspase-8) [µM] | IC50 (Caspase-7) [µM] | IC50 (Caspase-6) [µM] | IC50 (Caspase-1) [µM]
CN1C(=O)C(=O)c2cc(S(=O)(=O)N3CCC[C@H]3COc3ccccc3)ccc21 | 7.67 | – | – | – | – | –
O=C1C(=O)N(Cc2ccc(OCCOCCF)cc2)c2ccc(S(=O)(=O)N3CCC[C@H]3COc3ccccc3)cc21 | 1.69 | 0.0109 | > 50 | 0.0119 | > 10 | > 25
O=C1C(=O)N(Cc2ccccc2)c2ccc(S(=O)(=O)N3CC[C@H]3COc3ccccc3)cc21 | 2.8 | – | – | – | – | –
O=C1C(=O)N(Cc2ccccc2)c2ccc(S(=O)(=O)N3CCC[C@H]3COc3cccnc3)cc21 | 0.65 | – | – | – | – | –
N#CC(C#N)=C1C(=O)N(Cc2ccc(OCCF)cc2)c2ccc(S(=O)(=O)N3CCC[C@H]3COc3ccccc3)cc21 | – | 0.0183 | > 50 | 0.0963 | 0.927 | > 10
O=C1C(=O)N(Cc2ccc(OCCF)cc2)c2ccc(S(=O)(=O)N3CC[C@H]3COc3ccc(F)cc3F)cc21 | 1.39 | 0.012 | > 50 | 0.0154 | 3.48 | > 50
O=C1C(=O)N(Cc2cn(CCF)nn2)c2ccc(S(=O)(=O)N3CCC[C@H]3COc3ccc(F)cc3F)cc21 | 0.68 | 0.0108 | > 50 | 0.0116 | 4.43 | > 20
COc1ccc(CN2C(=O)C(=O)c3cc(S(=O)(=O)N4CC[C@H]4COc4ccccc4)ccc32)cc1 | 3.07 | – | – | – | – | –
O=C1C(=O)N(Cc2ccccc2)c2ccc(S(=O)(=O)N3CCC[C@H]3COc3ccccc3)cc21 | 3.67 | – | – | – | – | –
CN1C(=O)C(=O)c2cc(S(=O)(=O)N3CC[C@H]3COc3ccccc3)ccc21 | 3.25 | – | – | – | – | –
O=C1C(=O)N(Cc2ccc(OCCF)cc2)c2ccc(S(=O)(=O)N3CCC[C@H]3COc3ccc(F)cc3F)cc21 | 2.5 | 0.0152 | > 50 | 0.0123 | 9.12 | > 50
O=C1C(=O)N(Cc2cn(CCF)nn2)c2ccc(S(=O)(=O)N3CC[C@H]3COc3ccccc3)cc21 | 0.8 | 0.011 | > 50 | 0.018 | 6.95 | > 20
N#CC(C#N)=C1C(=O)N(Cc2ccc(OCCF)cc2)c2ccc(S(=O)(=O)N3CCC[C@H]3COc3cccnc3)cc21 | – | 0.0075 | > 50 | 0.0265 | 0.77 | 3.5
O=C1C(=O)N(Cc2cn(CCF)nn2)c2ccc(S(=O)(=O)N3CC[C@H]3COc3cccnc3)cc21 | 0.42 | 0.0056 | > 50 | 0.0061 | 7.75 | > 20
O=C1C(=O)N(Cc2cn(CCF)nn2)c2ccc(S(=O)(=O)N3CCC[C@H]3COc3cccnc3)cc21 | 0.35 | 0.0045 | > 50 | – | 13.4 | > 20
O=C1C(=O)N(Cc2ccc(OCCOCCOCCF)cc2)c2ccc(S(=O)(=O)N3CCC[C@H]3COc3ccccc3)cc21 | 1.3 | 0.0137 | > 50 | 0.0176 | 7.67 | > 50
O=C1C(=O)N(Cc2ccc(OCCF)cc2)c2ccc(S(=O)(=O)N3CCC[C@H]3COc3ccccc3)cc21 | 4.5 | – | – | – | – | –
O=C1Nc2ccc(S(=O)(=O)N3CCC[C@H]3COc3ccccc3)cc2C1=O | 11.5 | – | – | – | – | –

SMILES | EC50 (Caspase-3 [1]) [µM] | IC50 (Caspase-3 [2]) [µM] | IC50 (Caspase-8) [µM] | IC50 (Caspase-7) [µM] | IC50 (Caspase-6) [µM] | IC50 (Caspase-1) [µM]
N#CC(C#N)=C1C(=O)N(Cc2ccc(OCCF)cc2)c2ccc(S(=O)(=O)N3CC[C@H]3COc3ccccc3)cc21 | – | 0.0224 | > 25 | 0.292 | 0.747 | 4.78
COc1ccc(CN2C(=O)C(=C(C#N)C#N)c3cc(S(=O)(=O)N4CC[C@H]4COc4cccnc4)ccc32)cc1 | – | 0.006 | > 50 | 0.05 | 0.45 | > 36
COc1ccc(CN2C(=O)C(=O)c3cc(S(=O)(=O)N4CC[C@H]4COc4cccnc4)ccc32)cc1 | 0.45 | 0.0033 | > 50 | 0.0102 | 9.2 | > 15
O=C1C(=O)N(Cc2ccc(OCCF)cc2)c2ccc(S(=O)(=O)N3CC[C@H]3COc3ccccc3)cc21 | 2 | 0.0086 | > 25 | 0.0261 | 4.93 | > 20
O=C1C(=O)N(Cc2ccc(OCCF)cc2)c2ccc(S(=O)(=O)N3CCC[C@H]3COc3cccnc3)cc21 | 0.39 | 0.0031 | > 50 | 0.0113 | 6.9 | > 20
N#CC(C#N)=C1C(=O)N(Cc2ccc(OCCF)cc2)c2ccc(S(=O)(=O)N3CC[C@H]3COc3cccnc3)cc21 | – | 0.0071 | > 50 | 0.045 | 0.509 | 2.9
O=C1C(=O)N(Cc2ccc(OCCOCCF)cc2)c2ccc(S(=O)(=O)N3CC[C@H]3COc3ccccc3)cc21 | 2.15 | 0.0279 | > 50 | 0.0289 | > 10 | > 50
O=C1C(=O)N(Cc2cn(CCF)nn2)c2ccc(S(=O)(=O)N3CC[C@H]3COc3ccc(F)cc3F)cc21 | 1.06 | 0.0134 | > 50 | 0.0153 | 4.7 | > 20
O=C1C(=O)N(Cc2ccc(OCCOCCOCCF)cc2)c2ccc(S(=O)(=O)N3CC[C@H]3COc3ccccc3)cc21 | – | 0.0269 | > 50 | 0.0192 | 2.99 | > 25
COc1ccc(CN2C(=O)C(=O)c3cc(S(=O)(=O)N4CCC[C@H]4COc4cccnc4)ccc32)cc1 | 0.45 | – | – | – | – | –
O=C1Nc2ccc(S(=O)(=O)N3CCC[C@H]3COc3cccnc3)cc2C1=O | 1.83 | – | – | – | – | –
O=C1C(=O)N(Cc2ccc(OCCF)cc2)c2ccc(S(=O)(=O)N3CC[C@H]3COc3cccnc3)cc21 | 0.38 | 0.0036 | > 50 | 0.0176 | 8.7 | > 10
N#CC(C#N)=C1C(=O)N(Cc2ccc(OCCOCCF)cc2)c2ccc(S(=O)(=O)N3CC[C@H]3COc3ccccc3)cc21 | – | 0.0244 | > 50 | 0.0683 | 1.01 | 5.73
O=C1Nc2ccc(S(=O)(=O)N3CC[C@H]3COc3ccccc3)cc2C1=O | 9.57 | – | – | – | – | –
CN1C(=O)C(=O)c2cc(S(=O)(=O)N3CCC[C@H]3COc3cccnc3)ccc21 | 1.8 | – | – | – | – | –
N#CC(C#N)=C1C(=O)N(Cc2ccc(OCCOCCF)cc2)c2ccc(S(=O)(=O)N3CCC[C@H]3COc3ccccc3)cc21 | – | 0.0233 | > 50 | 0.07 | 1.16 | > 10
O=C1C(=O)N(Cc2cn(CCF)nn2)c2ccc(S(=O)(=O)N3CCC[C@H]3COc3ccccc3)cc21 | 0.93 | 0.0122 | > 50 | 0.0124 | 9.97 | > 20
